Measured values as given in ChEMBL document CHEMBL4689842, “EUbOPEN Chemogenomics Library wave 1” (2021).

Columns and labels:
[1] = system: U2OS; test: Multiplex assay against U2OS; type: toxicity, cell-based; details: human
Method in brief: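 Per cents of healthy-nucleus cells form the tubulin, mitochondrial-mass and membrane-permeability phenotype values. Live cells were stained at seeding with Hoechst33342, BioTracker Green Microtubule Cytoskeleton Dye, MitoTracker Red and Annexin V Alexa Fluor 680. After compound addition they were imaged on a CQ1 microscope at 37°C and 5% CO2, and CellPathfinder machine-learning gating split them into Hoechst high-intensity objects or normal cells, normal cells into healthy, pyknosed or fragmented nuclei, and pyknosed cells into mitotic or apoptotic.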

[2] = system: HEK-293T; test: Incucyte cell viability with HEK293T; type: toxicity, cell-based; details: human, 10 µM, compound concentration 10 uM; note: filed as whole numbers so only -1 and 0 and 1 occur
[3] = 12 h, 1 µM, compound concentration 1 uM, replicate 1
[4] = 12 h, 1 µM, compound concentration 1 uM, replicate 2
[5] = 12 h, 10 µM, compound concentration 10 uM, replicate 1
[6] = 12 h, 10 µM, compound concentration 10 uM, replicate 2
[7] = 24 h, 1 µM, compound concentration 1 uM, replicate 1
[8] = 24 h, 1 µM, compound concentration 1 uM, replicate 2
[9] = 24 h, 10 µM, compound concentration 10 uM, replicate 1
[10] = 24 h, 10 µM, compound concentration 10 uM, replicate 2
[11] = 48 h, 1 µM, compound concentration 1 uM, replicate 1
[12] = 48 h, 1 µM, compound concentration 1 uM, replicate 2
[13] = 48 h, 10 µM, compound concentration 10 uM, replicate 1
[14] = 48 h, 10 µM, compound concentration 10 uM, replicate 2

## CC(/C=C1\SC(=S)N(CCCC(=O)Nc2ccc(C(=O)O)c(O)c2)C1=O)=C\c1ccccc1
[1]; [3]
  Population Apoptotic (%): 53%
  Population Fragmented Nuclei (%): 8%
  Population Healthy Nuclei (%): 77%
  Population Hoechst High Intensity Objects (%): 3%
  Population Membrane Permeable-Phenotype (%): 7%
  Population Mitochondria Different-Phenotype (%): 5%
  Population Mitotic Cells (%): 46%
  Population Normal (%): 96%
  Population Pyknosed Nuclei (%): 13%
  Population Tubulin-Different-Phenotype (%): 13%
  Total Cell Count: 154
[1]; [4]
  Population Apoptotic (%): 33%
  Population Fragmented Nuclei (%): 10%
  Population Healthy Nuclei (%): 81%
  Population Hoechst High Intensity Objects (%): 6%
  Population Mitochondria Different-Phenotype (%): 7%
  Population Mitotic Cells (%): 66%
  Population Normal (%): 93%
  Population Pyknosed Nuclei (%): 7%
  Population Tubulin-Different-Phenotype (%): 7%
  Total Cell Count: 65
[1]; [5]
  Population Apoptotic (%): 42%
  Population Fragmented Nuclei (%): 7%
  Population Healthy Nuclei (%): 86%
  Population Hoechst High Intensity Objects (%): 9%
  Population Membrane Permeable-Phenotype (%): 9%
  Population Mitochondria Different-Phenotype (%): 5%
  Population Mitotic Cells (%): 57%
  Population Normal (%): 90%
  Population Pyknosed Nuclei (%): 5%
  Population Tubulin-Different-Phenotype (%): 8%
  Total Cell Count: 117
[1]; [6]
  Population Apoptotic (%): 44%
  Population Fragmented Nuclei (%): 17%
  Population Healthy Nuclei (%): 72%
  Population Hoechst High Intensity Objects (%): 7%
  Population Membrane Permeable-Phenotype (%): 6%
  Population Mitochondria Different-Phenotype (%): 6%
  Population Mitotic Cells (%): 55%
  Population Normal (%): 92%
  Population Pyknosed Nuclei (%): 10%
  Population Tubulin-Different-Phenotype (%): 9%
  Total Cell Count: 88
[1]; [7]
  Population Apoptotic (%): 53%
  Population Fragmented Nuclei (%): 6%
  Population Healthy Nuclei (%): 83%
  Population Hoechst High Intensity Objects (%): 4%
  Population Membrane Permeable-Phenotype (%): 5%
  Population Mitochondria Different-Phenotype (%): 9%
  Population Mitotic Cells (%): 46%
  Population Normal (%): 95%
  Population Pyknosed Nuclei (%): 10%
  Population Tubulin-Different-Phenotype (%): 5%
  Total Cell Count: 151
[1]; [8]
  Population Apoptotic (%): 54%
  Population Fragmented Nuclei (%): 12%
  Population Healthy Nuclei (%): 76%
  Population Hoechst High Intensity Objects (%): 6%
  Population Membrane Permeable-Phenotype (%): 4%
  Population Mitochondria Different-Phenotype (%): 10%
  Population Mitotic Cells (%): 45%
  Population Normal (%): 93%
  Population Tubulin-Different-Phenotype (%): 12%
  Total Cell Count: 64
[1]; [9]
  Population Apoptotic (%): 36%
  Population Fragmented Nuclei (%): 11%
  Population Healthy Nuclei (%): 81%
  Population Hoechst High Intensity Objects (%): 5%
  Population Membrane Permeable-Phenotype (%): 5%
  Population Mitochondria Different-Phenotype (%): 8%
  Population Mitotic Cells (%): 63%
  Population Normal (%): 94%
  Population Pyknosed Nuclei (%): 6%
  Population Tubulin-Different-Phenotype (%): 6%
  Total Cell Count: 151
[1]; [10]
  Population Apoptotic (%): 44%
  Population Fragmented Nuclei (%): 9%
  Population Healthy Nuclei (%): 83%
  Population Hoechst High Intensity Objects (%): 4%
  Population Mitochondria Different-Phenotype (%): 14%
  Population Mitotic Cells (%): 55%
  Population Normal (%): 95%
  Population Pyknosed Nuclei (%): 7%
  Population Tubulin-Different-Phenotype (%): 14%
  Total Cell Count: 115
[1]; [11]
  Population Apoptotic (%): 61%
  Population Fragmented Nuclei (%): 2%
  Population Healthy Nuclei (%): 92%
  Population Hoechst High Intensity Objects (%): 1%
  Population Membrane Permeable-Phenotype (%): 1%
  Population Mitochondria Different-Phenotype (%): 9%
  Population Mitotic Cells (%): 38%
  Population Normal (%): 98%
  Population Pyknosed Nuclei (%): 5%
  Population Tubulin-Different-Phenotype (%): 10%
  Total Cell Count: 142
[1]; [12]
  Population Apoptotic (%): 50%
  Population Fragmented Nuclei (%): 7%
  Population Healthy Nuclei (%): 84%
  Population Hoechst High Intensity Objects (%): 4%
  Population Membrane Permeable-Phenotype (%): 10%
  Population Mitochondria Different-Phenotype (%): 14%
  Population Mitotic Cells (%): 50%
  Population Normal (%): 95%
  Population Pyknosed Nuclei (%): 8%
  Population Tubulin-Different-Phenotype (%): 14%
  Total Cell Count: 60
[1]; [13]
  Population Apoptotic (%): 31%
  Population Fragmented Nuclei (%): 5%
  Population Healthy Nuclei (%): 87%
  Population Hoechst High Intensity Objects (%): 2%
  Population Membrane Permeable-Phenotype (%): 2%
  Population Mitochondria Different-Phenotype (%): 11%
  Population Mitotic Cells (%): 68%
  Population Normal (%): 97%
  Population Pyknosed Nuclei (%): 7%
  Population Tubulin-Different-Phenotype (%): 11%
  Total Cell Count: 241
[1]; [14]
  Population Apoptotic (%): 16%
  Population Fragmented Nuclei (%): 4%
  Population Healthy Nuclei (%): 92%
  Population Hoechst High Intensity Objects (%): 0%
  Population Membrane Permeable-Phenotype (%): 1%
  Population Mitochondria Different-Phenotype (%): 17%
  Population Mitotic Cells (%): 83%
  Population Normal (%): 99%
  Population Pyknosed Nuclei (%): 2%
  Population Tubulin-Different-Phenotype (%): 19%
  Total Cell Count: 147
[2]; 0 h, replicate number 1, timepoint 0 hours
  Growth Rate: 0
[2]; 6 h, replicate number 1, timepoint 6 hours
  Growth Rate: 1
[2]; 12 h, replicate number 1, timepoint 12 hours
  Growth Rate: 0
[2]; 12 h, replicate number 2, timepoint 12 hours
  Growth Rate: 1
[2]; 18 h, replicate number 1, timepoint 18 hours
  Growth Rate: 0
[2]; 18 h, replicate number 2, timepoint 18 hours
  Growth Rate: 1
[2]; 24 h, replicate number 1, timepoint 24 hours
  Growth Rate: 0
[2]; 24 h, replicate number 2, timepoint 24 hours
  Growth Rate: 1
